Read-outs that look alike come from different tables or passages of the source. Some results are limits rather than exact numbers.

Consider ten compounds from PMC2933382 (Biochemistry, 2010).

In one series the test system is Aag-2 cells. The series is classed as cell-based, Aedes aegypti. The conditions noted are these: for Incorporation of [3H]cholesterol: Fig. 4; for Incorporation of [3H]palmitic acid: Fig. 5.
Series [1] has as its target T1, AeSCP-2 M90L mutant (Aedes aegypti, UniProt Q86PR3, M90L). The format is binding. As to conditions: Fig. 6D.
In series [2] the test system is wild type AeSCP-2 denatured in 6.5 M guanidine hydrochloride. Description: Intrinsic tryptophan fluorescence, denatured protein negative control. As to conditions: Fig. 6B. The format is binding, Aedes aegypti. The essentials:
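Negative control: recombinant AeSCP-2 denatured in 6.5 M guanidine-HCl in 50 mM Tris-HCl, pH 7.4, scanned with and without inhibitor. Excitation at 280 nm; emission read 320–390 nm. Buffer and inhibitor-alone spectra were subtracted to give difference spectra.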

In series [3] the target is T2, wild type AeSCP-2 (Aedes aegypti, UniProt Q86PR3).
T2 sequence (Q86PR3 1-110): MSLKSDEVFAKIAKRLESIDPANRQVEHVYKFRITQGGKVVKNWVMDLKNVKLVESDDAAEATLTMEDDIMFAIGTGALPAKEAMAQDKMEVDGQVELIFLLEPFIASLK
The series is classed as binding. The conditions noted are these: 50 µM SCPI; wild type AeSCP-2 at 10 µM; Fig. 6A. The procedure, abridged: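 Intrinsic Trp (single residue, W44) fluorescence of purified recombinant native AeSCP-2, with and without SCP-2 inhibitor. Run in 100 µL of 50 mM Tris-HCl, pH 8.0, at 25 °C. Excitation at 280 nm; emission scanned 320–390 nm. Difference spectra were made by subtracting buffer and inhibitor-alone spectra.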

Series [4] deals with T3, AeSCP-2 F9W/W44F mutant (Aedes aegypti, UniProt Q86PR3, F9W/W44F). The series is classed as binding. The conditions noted are these: Fig. 6C.
The target in series [5] is T4, AeSCP-2 F105W mutant (Aedes aegypti, UniProt Q86PR3, F105W). Description: NBD-cholesterol binding to recombinant AeSCP-2 mutant. The conditions noted are these: 0.5 µM NBD-cholesterol, protein 0.01 to 10 µM, mean (standard deviation).
In series [6] the target is T5, AeSCP-2 W44E mutant (Aedes aegypti, UniProt Q86PR3, W44E). Described as above.
The target of series [7] is T3, AeSCP-2 F9W/W44F mutant. The description is as above.
Series [8] concerns the target T6, AeSCP-2 Y30A mutant (Aedes aegypti, UniProt Q86PR3, Y30A). The description is as above.
Series [9] has as its target T1, AeSCP-2 M90L mutant. Described as above.
The next series concerns the target AeSCP-2 F105A mutant (Aedes aegypti, UniProt Q86PR3, F105A). Described as above.
Series [10] has as its target T7, AeSCP-2 F32W mutant (Aedes aegypti, UniProt Q86PR3, F32W). The description is as above. The conditions noted are these: 0.5 µM NBD-cholesterol, protein 0.01 to 10 µM, mean (standard deviation).
The target of another series is T8, AeSCP-2 wild-type (Aedes aegypti, UniProt Q86PR3).
T8 sequence (Q86PR3 1-110): T2 sequence (Q86PR3 1-110)
Nature of the series: NBD-cholesterol binding to recombinant AeSCP-2. As to conditions: wt; 0.5 µM NBD-cholesterol, protein 0.01 to 10 µM; mean (standard deviation).

The target in the next series is AeSCP-2 F32A mutant (Aedes aegypti, UniProt Q86PR3, F32A). Description: NBD-cholesterol binding to recombinant AeSCP-2 mutant.
Series [11] has as its target T9, AeSCP-2 (Aedes aegypti, UniProt Q86PR3).
T9 sequence (Q86PR3 1-110): T2 sequence (Q86PR3 1-110)
The conditions noted are these: read-out: IC50 (suppression of NBD-cholesterol binding); cited from earlier work.

For series [12], the target named is T9, AeSCP-2. Nature of the series: Initial ligand competition assay. The format is binding. As to conditions: Fig. 1; NBD-cholesterol 1.25 µM, competitive ligand 0.005 to 5 µM.
Series [13] addresses T5, AeSCP-2 W44E mutant. Description: Ligand competition assay with NBD-cholesterol. The series is classed as binding.
Series [14] addresses T2, wild type AeSCP-2. Nature of the series: Ligand competition assay with NBD-cholesterol. The format is binding.
Series [15] concerns the target T1, AeSCP-2 M90L mutant. Nature of the series: Ligand competition assay with NBD-cholesterol. The format is binding.
Series [16] has as its target T7, AeSCP-2 F32W mutant. Description: Ligand competition assay with NBD-cholesterol. The series is classed as binding.
The next series has as its target AeSCP-2 W44A mutant (Aedes aegypti, UniProt Q86PR3, W44A). Nature of the series: Ligand competition assay with NBD-cholesterol. The format is binding.
The target of series [17] is T4, AeSCP-2 F105W mutant. Nature of the series: Ligand competition assay with NBD-cholesterol. The series is classed as binding.
In series [18] the target is T6, AeSCP-2 Y30A mutant. Nature of the series: Ligand competition assay with NBD-cholesterol. The series is classed as binding.
In the next series the target is recombinant AeSCP-2. As to conditions: radiolabelled cholesterol; cited from earlier work.
The conditions of series [19]: within the lipid bilayer; cited from earlier work.

Take `[3H]C1C([3H])[C@@]2(C)C(=CC[C@H]3[C@@H]4CC[C@H]([C@H](C)CCCC(C)C)[C@@]4(C)CC[C@@H]32)C[C@H]1O` (stereo partly shown) [[^3H]cholesterol, [1,2-^3H (N)]-cholesterol]: the “Incorporation of [3H]cholesterol” value is “did not increase” with Aag-2 cells (cells over-expressing AeSCP-2 mutants F32A, W44E, M90L, and F105A); “increased significantly” in the series on Aag-2 cells (cells over-expressing wild type AeSCP-2 vs. empty vector).

`Br.CC(=O)Nc1ccc(Nc2nc(-c3ccc(Cl)c(Cl)c3)cs2)cc1` [SCPI-1]: the “Effect on tryptophan intrinsic fluorescence” value on AeSCP-2 M90L mutant [1] and at AeSCP-2 F9W/W44F mutant [4] was “still quenched” each time. The “Quenching of tryptophan intrinsic fluorescence, denatured protein” value in series [2] is “no significant quenching”. Moreover, at wild type AeSCP-2 [3], the “Effect on tryptophan intrinsic fluorescence signal” value was “significant decrease”.

For `[3H]C(CCCCCC)C([3H])CCCCCCCC(=O)O` (stereo not shown) [[^3H]palmitic acid, [9,10-^3H]-palmitic acid], the results for the “Incorporation of [3H]palmitic acid” value in the series with Aag-2 cells (cells transfected with either empty or AeSCP-2 wild type expression vectors) and in the series with Aag-2 cells (over-expression of AeSCP-2 mutants) were “no increase” and “did not affect”, respectively.

For `C[C@H](CNc1ccc([N+](=O)[O-])c2nonc12)[C@H]1CC[C@H]2[C@@H]3CC=C4C[C@@H](O)CC[C@]4(C)[C@H]3CC[C@]12C` [NBD-cholesterol, 22-(N-(7-nitrobenz-2-oxa-1,3-diazol-4-yl)amino)-23,24-bisnor-5-cholen-3β-o], the dissociation constant Kd stood at 1320 nM on AeSCP-2 F105W mutant [5]; 4200 nM on AeSCP-2 W44E mutant [6] (W44E, 0.5 µM NBD-cholesterol, protein 0.01 to 10 µM, mean (standard deviation)); 910 nM at AeSCP-2 F9W/W44F mutant [7] (F9W/W44F, 0.5 µM NBD-cholesterol, protein 0.01 to 10 µM, mean (standard deviation)); 250 nM on AeSCP-2 Y30A mutant [8] (Y30A, 0.5 µM NBD-cholesterol, protein 0.01 to 10 µM, mean (standard deviation)); 2750 nM at AeSCP-2 M90L mutant [9] (M90L, 0.5 µM NBD-cholesterol, protein 0.01 to 10 µM, mean (standard deviation)); 1150 nM at AeSCP-2 F105A mutant (F105A, 0.5 µM NBD-cholesterol, protein 0.01 to 10 µM, mean (standard deviation)). Moreover, the equilibrium dissociation constant (Kd) on AeSCP-2 F32W mutant [10] was 4940 nM; on AeSCP-2 wild-type, 340 nM; at AeSCP-2 F32A mutant (F32A, 0.5 µM NBD-cholesterol, protein 0.01 to 10 µM, mean (standard deviation)), 6360 nM. Besides, the “Fold of Kd change” value stood at 12.35 on AeSCP-2 W44E mutant [6] (W44E vs. wt); 2.68 at AeSCP-2 F9W/W44F mutant [7] (F9W/W44F vs. wt); 0.73 at AeSCP-2 Y30A mutant [8] (Y30A vs. wt); 8.09 on AeSCP-2 M90L mutant [9] (M90L vs. wt); 3.38 at AeSCP-2 F105A mutant (F105A vs. wt); 18.71 at AeSCP-2 F32A mutant (F32A vs. wt).

As to `Br.CC(=O)Nc1ccc(Nc2nc(-c3ccc(Cl)c(Cl)c3)cs2)cc1` [SCPI-1, N-4-{[4-(3,4-dichlorophenyl)-1,3-thiazol-2-yl]amino}phenyl)aetamide hydrobromide], the IC50 at AeSCP-2 [11] was less than 400 nM.

As for `COc1cccc(-n2sc3c(c2=S)-c2cc(Cl)ccc2NC3(C)C)c1` [SCPI-2, 8-chloro-2-(3-methoxyphenyl)-4,4-dimethyl-4,5-dihydroisothiazol[5,4-c]quinoline-1(2H)-thione], the “Effect on tryptophan intrinsic fluorescence” value on AeSCP-2 M90L mutant [1] and at AeSCP-2 F9W/W44F mutant [4] was “did not affect” in each case. Moreover, in series [2], the “Quenching of tryptophan intrinsic fluorescence, denatured protein” value is “no significant quenching”. In addition, on wild type AeSCP-2 [3], the “Effect on tryptophan intrinsic fluorescence signal” value was “significant decrease”. Further, the half-maximal inhibitory concentration (IC50) on AeSCP-2 [11] was less than 400 nM.

Take `CC(C)CCC[C@@H](C)[C@H]1CC[C@H]2C3=CC=C4C[C@@H](O)CC[C@]4(C)[C@H]3CC[C@]12C` [7-dehydrocholesterol]: at AeSCP-2 [12], the “Competition with NBD-cholesterol for binding to AeSCP-2” value (“Competition with NBD-cholesterol” below) is reported as “did not appear to compete”.

In the case of `CCCCCCCCCCCCCCCC(=O)O` [palmitic acid], the half-maximal effective concentration (EC50) came to 75 nM at AeSCP-2 W44E mutant [13]; 348 nM at wild type AeSCP-2 [14]; 127 nM at AeSCP-2 M90L mutant [15]; 398 nM on AeSCP-2 F32W mutant [16]; 127 nM at AeSCP-2 W44A mutant; 175 nM on AeSCP-2 F105W mutant [17]. The same compound showed an EC50 at AeSCP-2 Y30A mutant [18] of 100 nM. For the same compound, the “Competition with NBD-cholesterol” value at AeSCP-2 [12] was “also competed with NBD-cholesterol for binding to AeSCP-2”.

Consider `CC[C@H](CC[C@@H](C)[C@H]1CC[C@H]2[C@@H]3CC=C4C[C@@H](O)CC[C@]4(C)[C@H]3CC[C@]12C)C(C)C` [β-sitosterol], for which the EC50 was 42 nM at AeSCP-2 W44E mutant [13]; 142 nM on wild type AeSCP-2 [14]; 46 nM at AeSCP-2 M90L mutant [15]; 61 nM at AeSCP-2 F32W mutant [16]; 112 nM at AeSCP-2 W44A mutant; 83 nM on AeSCP-2 F105W mutant [17]. For the same compound, the half-maximal effective concentration (EC50) at AeSCP-2 Y30A mutant [18] is 96 nM. The “Competition with NBD-cholesterol” value at AeSCP-2 [12] was “also competed with NBD-cholesterol for binding to AeSCP-2”.

As for `CC(C)CCC[C@@H](C)[C@H]1CC[C@H]2[C@@H]3CC=C4C[C@@H](O)CC[C@]4(C)[C@H]3CC[C@]12C` [cholesterol], at recombinant AeSCP-2, the equilibrium dissociation constant (Kd) was 10 nM. The concentration for a half-maximal effect (EC50) on wild type AeSCP-2 [14] turned out to be 211 nM; at AeSCP-2 F32W mutant [16], 447 nM; at AeSCP-2 W44A mutant, 72 nM; on AeSCP-2 F105W mutant [17] it was 474 nM; at AeSCP-2 Y30A mutant [18], 282 nM. Besides, the “flip-flop rate t1/2” value in series [19] is 1 to 2 min. Further, the “Effect on tryptophan intrinsic fluorescence signal” value at wild type AeSCP-2 [3] is on record as “does not produce a quenching”. Moreover, the “Competition with NBD-cholesterol” value at AeSCP-2 [12] is given as “competed with the NBD-cholesterol for binding to AeSCP-2 in a dose-dependent fashion”.

As usually defined, the Kd is a measure of binding affinity in units of concentration. For orientation: IC50 means the concentration that inhibits the measured activity by half. As usually defined, the EC50 is the midpoint of the concentration-response curve.
